Results reported in ChEMBL document CHEMBL4251706, “Elimination of HIV-1 Latently Infected Cells by Gnidimacrin and a Selective HDAC Inhibitor” (ACS Med Chem Lett, 2018).
Active and inactive are the calls of the source. No cut-off for these calls is given here.

What was measured:
[1] = system: Human immunodeficiency virus 1; assay: Reactivation of latent HIV1 infected in human U1 cells assessed as increase in p24 production after 48 hrs by ELISA relative to vorinostat; assay type: functional
Summary of the method: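 U1 cells at 2x10^5 cells/ml incubated with a range of concentrations at 37 °C for 48 h. Supernatant p24 measured by HIV p24 ELISA. EC50 ± SD derived from 3 independent experiments.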

[2] = system: Human immunodeficiency virus 1; assay: Reactivation of latent HIV1 infected in human U1 cells assessed as increase in p24 production after 48 hrs by ELISA; assay type: functional, organism-based
[3] = target: Histone deacetylase 3/Nuclear receptor corepressor 2 (HDAC3/NCoR2) (Homo sapiens) (UniProt O15379+Q9Y618); assay: Inhibition of full length human C-terminal His-tagged HDAC3/N-terminal GST-tagged NCOR2 (395 to 489 residues) expressed in baculovirus infected Sf9 insect cells using substrate measured after 60 mins by colorimetric method
[4] = Cytotoxicity against human U937 cells assessed as reduction in cell viability after 48 hrs by CellTiter-Glo luminescent cell viability assay; assay type: cell-based, U-937
Summary of the method: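 U937 cells (HIV-1-negative parental line of U1) at 2x10^5 cells/ml exposed to a range of concentrations for 48 h at 37 °C. Viability read by CellTiter-Glo luminescence. CC50 ± SD derived from 3 independent experiments.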

[5] = Cytotoxicity against human J-Lat (A2) cells assessed as effect on cell viability at 0.3 uM after 72 hrs by flow cytometric analysis; assay type: cell-based
Summary of the method: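 J-Lat (A2) cells, 1x10^6 cells/well, incubated with the test agent at 37 °C for 72 h. GFP-expressing cells and percent viable cells measured by flow cytometry. Two independent experiments.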

[6] = Cytotoxicity against human Jurkat cells assessed as reduction in cell viability after 72 hrs by CellTiter-Glo luminescent cell viability assay; assay type: cell-based
PBMC [7] = assay: Induction of IFNgamma1 production in human PBMC at 3 uM after 2 days by ELISA; assay type: cell-based; settings: 48 h
[8] = system: Human immunodeficiency virus 1; assay: Reactivation of latent HIV1 infected in human J-Lat A2 cells assessed as increase in GFP positive cells at 0.5 nM after 72 hrs by flow cytometric analysis; assay type: functional, organism-based
Summary of the method: (§1)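 J-Lat (A2) cells express GFP on latent HIV-1 activation; 1x10^6 cells/well incubated with LRA(s), alone or in pairs (HDAC inhibitor TPB 0.3 µM or TPyB 1.0 µM), at 37 °C for 72 h; GFP+ cell frequency by flow cytometry; two independent experiments, one-tailed t-test.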

[9] = Cytotoxicity against human J-Lat (A2) cells assessed as effect on cell viability at 0.5 nM after 72 hrs by flow cytometric analysis; assay type: cell-based; settings: 0.0005 µM
Summary of the method: (§2)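 J-Lat (A2) cells, 1x10^6 cells/well, exposed to LRA(s) at 37 °C for 72 h; percent viable cells read by flow cytometry, two independent experiments.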

[10] = Selectivity index, ratio of CC50 for human U937 cells to EC50 for reactivation of latent HIV1 infected in human U1 cells; settings: U937 cells (CC50) and latent HIV-1 infected U1 cells (EC50)
[11] = Cytotoxicity against human J-Lat (A2) cells assessed as effect on cell viability at 80 pM after 72 hrs by flow cytometric analysis; assay type: cell-based; summary of the method: as §2
[12] = system: Human immunodeficiency virus 1; assay: Reactivation of latent HIV1 infected in human U1 cells/uninfected U937 cell mixture assessed as p24 level at 26 pM supplemented with fresh medium containing compound every 3 days for 18 days measured at day 18 post dose by ELISA; assay type: functional
Summary of the method: (§3)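 U1 and U937 cells mixed 1:4 (1x10^5 cells/ml) with LRA(s) (GM 26 pM, TPyB 0.57 µM) or DMSO, plus T20 1 µg/ml, for 18 days. p24 in supernatant read by ELISA every 3 days, after which medium with compound was renewed and cells reset to 1x10^5/ml. At day 18, part of the cells got GM 129 pM for 72 h and were read on day 21.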

PBMC [13] = assay: Induction of IFNgamma1 production in human PBMC at 20 pM after 2 days in presence of 3 uM HDAC inhibitor TPB by ELISA (reference value: 26 pg/ml); assay type: cell-based; settings: 48 h
PBMC [14] = assay: Induction of T-cell activation in human PBMC assessed as increase in CD69 expression at 3 nM measured after 1 day in presence of HDAC inhibitor TPyB by flow cytometric method; assay type: cell-based; settings: 24 h, 0.003 µM
[15] = system: Human immunodeficiency virus 1; assay: Synergistic reactivation of latent HIV1 infected in human PBMC assessed as reduction in frequency of HIV1 latently infected CD4+ cells at 20 pM preincubated for 6 days followed by PHA-stimulation measured after 48 hrs in presence of HDAC inhibitor TPB by ELISA; assay type: functional
[16] = system: Human immunodeficiency virus 1; assay: Synergistic reactivation of latent HIV1 infected in human U1 cells assessed as increase in p24 production after 48 hrs in presence of HDAC inhibitor TPB by ELISA; assay type: functional, organism-based; settings: Human immunodeficiency virus 1, U1, 48 h
[17] = system: Human immunodeficiency virus 1; assay: (§4) Synergistic reactivation of latent HIV1 infected in human U1 cells/uninfected U937 cell mixture assessed as increase in p24 production at 26 pM supplemented with fresh medium containing compound every 3 days for 18 days measured at day 6 post dose in presence of HDAC inhibitor TPyB by ELISA; assay type: functional, organism-based; summary of the method: as §3
[18] = system: Human immunodeficiency virus 1; assay: Synergistic reactivation of latent HIV1 infected in human J-Lat A2 cells assessed as increase in GFP positive cells after 72 hrs in presence of HDAC inhibitor TPB by flow cytometric analysis relative to control; assay type: functional; summary of the method: as §1
PBMC [19] = assay: Induction of IFNgamma1 production in human PBMC at 2000 pM after 2 days by ELISA (reference value: 29 pg/ml); assay type: cell-based; settings: 48 h, 0.002 µM
[20] = system: Human immunodeficiency virus 1; assay: Reactivation of latent HIV1 infected in human J-Lat A2 cells assessed as increase in GFP positive cells at 80 pM after 72 hrs by flow cytometric analysis relative to control; assay type: functional; summary of the method: as §1
PBMC [21] = assay: Induction of IFNgamma1 production in human PBMC at 20 pM after 2 days by ELISA (reference value: 29 pg/ml); assay type: cell-based; settings: 48 h
PBMC [22] = assay: Induction of IFNgamma1 production in human PBMC at 20 pM after 2 days in presence of 0.3 uM HDAC inhibitor SAHA by ELISA (reference value: 25 pg/ml); assay type: cell-based; settings: 48 h
PBMC [23] = assay: Induction of T-cell activation in human PBMC assessed as increase in CD69 expression at 3 nM measured after 1 day in presence of HDAC inhibitor vorinostat by flow cytometric method; assay type: cell-based; settings: 24 h, 0.003 µM
PBMC [24] = assay: Induction of IFNgamma1 production in human PBMC at 2000 pM after 2 days in presence of 1 uM HDAC inhibitor TPB by ELISA (reference value: 27 pg/ml); assay type: cell-based; settings: 48 h, 0.002 µM
[25] = system: Human immunodeficiency virus 1; assay: Reactivation of latent HIV1 infected in human U1 cells/uninfected U937 cell mixture assessed as increase in p24 production at 26 pM supplemented with fresh medium containing compound every 3 days for 18 days and subsequent dosing at 129 pM at day 18 post dose measured on day 21 by ELISA; assay type: functional, organism-based; summary of the method: as §3
PBMC [26] = assay: Induction of IFNgamma1 production in human PBMC at 2000 pM after 2 days in presence of 3 uM HDAC inhibitor TPB by ELISA (reference value: 26 pg/ml); assay type: cell-based; settings: 48 h, 0.002 µM
PBMC [27] = assay: Induction of IFNgamma1 production in human PBMC at 20 pM after 2 days in presence of 1 uM HDAC inhibitor TPB by ELISA (reference value: 27 pg/ml); assay type: cell-based; settings: 48 h
[28] = system: Human immunodeficiency virus 1; assay: Synergistic reactivation of latent HIV1 infected in human PBMC assessed as reduction in HIV1 DNA at 20 pM after 6 days in presence of HDAC inhibitor TPB by SYBR green dye based RT-PCR analysis relative to control; assay type: functional
[29] = system: Human immunodeficiency virus 1; assay: Synergistic reactivation of latent HIV1 infected in human U1 cells/uninfected U937 cell mixture assessed as reduction in proviral DNA level at 26 pM supplemented with fresh medium containing compound every 3 days for 18 days measured post last dose in presence of HDAC inhibitor TPyB by PCR analysis relative to control; assay type: functional
Summary of the method: (§5)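 Cells from the 18-day U1/U937 (1:4) co-culture with LRA(s) or DMSO plus T20 were tested for proviral DNA by PCR of HIV-1 pol (200 bp, 30 cycles), with B2M (779 bp, 25 cycles) as internal control. Products run on 2% agarose and quantified by densitometry; values are ratios of treated to DMSO.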

[30] = system: Human immunodeficiency virus 1; assay: Ratio of EC50 for reactivation of latent HIV1 infected in human U1 cells to EC50 for synergistic reactivation of latent HIV1 infected in human U1 cells in presence of HDAC inhibitor TPB; assay type: functional
[31] = system: Human immunodeficiency virus 1; assay: Reactivation of latent HIV1 infected in human U1 cells/uninfected U937 cell mixture assessed as increase in p24 production at 26 pM supplemented with fresh medium containing compound every 3 days for 18 days measured at day 9 post dose by ELISA; assay type: functional, organism-based; summary of the method: as §3
[32] = system: Human immunodeficiency virus 1; assay: Synergistic reactivation of latent HIV1 infected in human U1 cells assessed as increase in p24 production after 48 hrs in presenc of HDAC inhibitor TPB by ELISA relative to vorinostat; assay type: functional
PBMC [33] = assay: Induction of IFNgamma1 production in human PBMC at 2000 pM after 2 days in presence of 0.3 uM HDAC inhibitor SAHA by ELISA (reference value: 25 pg/ml); assay type: cell-based; settings: 48 h, 0.002 µM
[34] = system: Human immunodeficiency virus 1; assay: Synergistic reactivation of latent HIV1 infected in human U1 cells/uninfected U937 cell mixture assessed as p24 level at 26 pM supplemented with fresh medium containing compound every 3 days for 18 days measured at day 6 post dose in presence of HDAC inhibitor TPyB by ELISA; assay type: functional; summary of the method: as §3
[35] = system: Human immunodeficiency virus 1; assay: as §4, with “days and subsequent dosing at 129 pM” for “days measured”, “day 18” for “day 6”, “dose measured on day 21” for “dose”; assay type: functional, organism-based; summary of the method: as §3
[36] = system: Human immunodeficiency virus 1; assay: Reactivation of latent HIV1 infected in human U1 cells/uninfected U937 cell mixture assessed as reduction in proviral DNA level at 26 pM supplemented with fresh medium containing compound every 3 days for 18 days measured post last dose by PCR analysis; assay type: functional, organism-based; summary of the method: as §5
[37] = Human immunodeficiency virus 1, U1, 48 h, read-out: EC50

Nc1cc(F)ccc1NC(=O)/C=C/c1cnn(C/C=C/c2ccccc2)c1
fold change (FC) [1]: 0 | EC50 ([2]; u1): Not Active | inhibition [3]: Active

CC(=O)Nc1ccc(C(=O)Nc2cc(-c3cccs3)ccc2N)cc1
CC50 at 48 h [4]: 14000 nM | Activity [5]: Non-Toxic | CC50 at 72 h [6]: 12600 nM | fold change (FC) [1]: 1.4 | EC50 [2, 37]: 930 nM | Activity (PBMC [7]): Non-Toxic

C/C=C(/C)C(=O)O[C@H]1C(C)=C[C@]23C(=O)[C@@H](C=C(CO)[C@@H](O)[C@]12O)[C@H]1[C@@H](C[C@H]3C)C1(C)C [INGENOL MEBUTATE]
Activity [8]: Active | Activity [9]: Non-Toxic | selectivity ratio [10]: > 42 | CC50 at 48 h [4]: > 200 nM | fold change (FC) [1]: 9.7 | EC50 [2, 37]: 4.8 nM

C=C(C)[C@@]12C[C@@H](COC(=O)c3ccccc3)[C@@]34OC5(O[C@@H]1[C@@H]3[C@@H]1O[C@]1(CO)[C@@H](O)[C@@]1(O)[C@H]4[C@H]([C@H](C)[C@@H]1OC(=O)c1ccccc1)[C@H](C)CCCCCC[C@H]5O)O2 [GNIDIMACRIN]
Activity [11]: Non-Toxic | Activity [12]: 49 pg/mL | Activity (PBMC [13]): 32 pg/mL | Activity (PBMC [14]): Toxic | fold change (FC) [15]: >3 | EC50 [16]: 0.0056 nM | Activity [17]: Active | Activity [18]: 21% | Activity (PBMC [19]): 164 pg/mL | selectivity ratio [10]: 260000 to 750000 | Activity [20]: >5% | CC50 at 48 h [4]: 4200 to 4800 nM | Activity (PBMC [21]): 35 pg/mL | Activity (PBMC [22]): 30 pg/mL | Activity (PBMC [23]): Toxic | Activity (PBMC [24]): 47 pg/mL | Activity [25]: inactive | CC50 at 72 h [6]: 5300 nM | Activity (PBMC [26]): 42 pg/mL | Activity (PBMC [27]): 34 pg/mL | fold change (FC) [1]: 12.3 | fold change (FC) [28]: 1.8 | EC50 [2, 37]: 0.018 nM | fold change (FC) [29]: 10 | Ratio EC50 [30]: >3 | Activity [31]: Active | fold change (FC) [32]: 13.8 | Activity (PBMC [33]): 39 pg/mL | Activity [34]: 12 pg/mL | Activity [35]: inactive | Activity [36]: Active
